In the library only some 1.2% were active in any assay of this set; here they are far more common.
Diaph inh CS – diaphorase inhibition or chemical oxidation counter-screen; AID 1217; diaphorase resazurin-to-resorufin fluorescence, NADH, 16 min; bacterial (C. kluyveri) enzyme, not human; hit rate 0.69% among 190,000; inhibition, % at 20 µM;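 active means primary screen inhibition at 20 µM above a set limit, cut at about 50% in these data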
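Test system: Clostridium kluyveri diaphorase enzyme / Quantity: diaphorase at 0.14 U/mL in enzyme working solution / Incubation: 16-min room-temperature incubation before reading / Benchmarks: NADH-free wells as positive control, DMSO-only neutral wells / Signal: resorufin fluorescence 544/590 nm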
Tb hexokinase – T. brucei hexokinase 1 inhibition. recombinant TbHK1, G6PDH-coupled NADH A340. inhibition, % at 10 µM. hit rate 0.11% among 220,000. AID 1430;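 active means inhibition of 50% or more in the single-dose primary screen; inactive means inhibition below 50%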
HKDC1 inh – inhibitors of human hexokinase HKDC1 | Q2TB90 | inhibition, % at 20 µM | hit rate 0.16% among 340,000 | recombinant HKDC1, G6PDH/diaphorase resazurin coupled fluorescence;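 active means inhibition above about 35% when tested at 20 µM, limit read from the data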
Target sequence (Q2TB90 whole entry, looked up): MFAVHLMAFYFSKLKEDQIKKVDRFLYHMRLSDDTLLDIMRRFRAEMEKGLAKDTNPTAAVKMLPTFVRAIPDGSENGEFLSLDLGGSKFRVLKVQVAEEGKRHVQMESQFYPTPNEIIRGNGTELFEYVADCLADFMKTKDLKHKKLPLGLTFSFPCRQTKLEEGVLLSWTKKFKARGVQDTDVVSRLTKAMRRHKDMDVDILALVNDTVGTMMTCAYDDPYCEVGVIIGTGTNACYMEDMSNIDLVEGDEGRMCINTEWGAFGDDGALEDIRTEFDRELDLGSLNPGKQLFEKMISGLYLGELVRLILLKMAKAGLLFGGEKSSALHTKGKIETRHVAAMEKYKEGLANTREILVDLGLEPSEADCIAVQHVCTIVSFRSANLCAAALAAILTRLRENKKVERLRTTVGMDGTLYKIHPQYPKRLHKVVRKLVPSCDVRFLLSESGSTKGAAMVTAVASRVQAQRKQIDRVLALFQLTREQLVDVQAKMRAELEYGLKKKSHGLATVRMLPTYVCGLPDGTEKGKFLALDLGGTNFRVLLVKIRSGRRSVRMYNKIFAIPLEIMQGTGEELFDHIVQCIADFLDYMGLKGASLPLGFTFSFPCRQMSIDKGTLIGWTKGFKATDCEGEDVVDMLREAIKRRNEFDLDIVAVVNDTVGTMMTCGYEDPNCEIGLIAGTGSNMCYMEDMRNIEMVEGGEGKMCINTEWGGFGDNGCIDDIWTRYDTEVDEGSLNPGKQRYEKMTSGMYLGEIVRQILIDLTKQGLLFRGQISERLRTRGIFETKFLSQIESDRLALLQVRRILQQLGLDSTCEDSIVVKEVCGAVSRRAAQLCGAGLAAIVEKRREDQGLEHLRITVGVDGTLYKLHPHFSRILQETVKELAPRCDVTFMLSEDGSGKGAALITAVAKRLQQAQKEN
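System: Recombinant HKDC1 hexokinase | Amount: HKDC1 at 5 µg/mL | Reagent: Glucose with 1 mM ATP | Doses: Single 20 µM dose | Incubation: Reaction time 90 min, room temperature, protected from light | Signal: Coupled resazurin fluorescence, excitation 525 nm, emission 613 nm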
PfGluPho inh – PfG6PD (Plasmodium falciparum) enzyme inhibition; PfGluPho enzyme, NADPH resazurin-diaphorase fluorescence; inhibition, % at 20 µM; hit rate 0.78% among 350,000; AID 504690;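 active means inhibition reaching at least a set limit at 20 µM in the primary screen, cut at about 59% in these data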
G6PDH counter – inhibits Leuconostoc G6PDH, flagging false hits in G6PDH-based assays. inhibition, % at 5 µM. Purified L. mesenteroides G6PDH, diaphorase/resazurin coupled fluorescence, 45 min. hit rate 0.12% among 200,000; in the data active means inhibition above about 50%
PfGluPho conf – confirmation of Plasmodium falciparum G6PD inhibitors; shares compounds with PfGluPho inh; recombinant PfGluPho, NADPH-diaphorase-resazurin fluorescence; inhibition, % at 20 µM; hit rate 34% among 2,400; AID 504753;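 active means inhibition of at least 50% at 20 µM in any single replicate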
Diaph ctr 10uM – counter-screen for P. falciparum G6PD inhibitors: diaphorase inhibitors, oxidizers; shares compounds with PfGluPho inh; AID 504862; diaphorase-coupled resazurin reduction, fluorescence, NADPH 10 uM; hit rate 39% among 820; inhibition, % at 20 µM;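 active means average inhibition reaching 50% or more with the compound at 20 µM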;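 further: resorufin red fluorescence formed as diaphorase reduces resazurin using NADPH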
Diaphorase 30uM – inhibits diaphorase or oxidizes, flagging false PfG6PD hits; shares compounds with PfGluPho inh; Diaphorase/resazurin coupled assay, resorufin fluorescence, 30 uM NADPH; inhibition, % at 20 µM; hit rate 29% among 820;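 active means inhibition averaging 50% or more, tested at 20 µM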
A number is an active result; - = inactive; . = not tested or not shown.

SMILES	Diaph inh CS	Tb hexokinase	HKDC1 inh	PfGluPho inh	G6PDH counter	PfGluPho conf	others
O=[N+]([O-])c1ccc(N2CCN(c3ccc(O)cc3)CC2)cn1	.	.	-	62.1	.	-
O=c1[nH]c(CN2CCN(c3ccccc3)CC2)nc2scc(-c3ccccc3)c12	-	-	-	-	-	.
COC(=O)CCC(=O)OC1(C)C(=O)C2=CN(CCc3ccccn3)C(c3ccc(OC)cc3)=CC2=C(Br)C1=O (stereo not drawn)	.	.	-	99.3	.	-
COc1ccc(OC)c(C2CC(=O)N3CN(c4ccccc4F)CSC3=C2C#N)c1 (stereo not drawn)	-	-	-	-	-	.
Cc1ccc(N2CC(C)Cn3c2nc2c3c(=O)[nH]c(=O)n2C)cc1C (stereo not drawn)	.	.	-	-	.	.
CCN(CC)c1ccc(C=Nc2ccccc2C)c(O)c1	-	-	-	59.2	-	-
C[C@H](O)CNC(=O)c1[nH]cnc1C(=O)Nc1cccc(Cl)c1	.	.	.	-	.	.
CCOC(=O)c1cnc2ccc(OCC)cc2c1NCc1cccnc1	-	-	-	-	-	.
CC1(OC(=O)CCc2ccccc2)C(=O)C=C2C=C(c3ccc(C#N)cc3)N(c3ccccc3)C=C2C1=O (stereo not drawn)	.	-	-	71.5	.	-
O=C(O)/C=C/c1ccc(S(=O)(=O)Nc2cccnc2)cc1	.	.	-	-	.	.
COc1ccc(OCCOC(=O)CNC(=O)c2ccc(F)cc2)cc1	.	.	.	-	.	.
Cc1ccc(C2CC(=O)N3CN(Cc4ccco4)CSC3=C2C#N)cc1 (stereo not drawn)	-	-	-	-	-	.
COc1ccc(Nc2nc(C)c(-c3ccccc3)s2)cc1	-	-	-	75.7	-	-
COc1ccc(OC)c(N=c2ssnc2Cl)c1	-	-	-	82.0	-	-
Cc1cccc(NC(=O)C2CCCN(C(=O)Nc3ccc(F)cc3)C2)c1 (stereo not drawn)	.	.	-	-	.	.
Cc1ccc(C(=O)Nc2scc(-c3ccccc3)c2C(=O)O)cc1	.	.	-	105.0	.	-
CCC1(C)CC(C(N)=S)CCO1 (stereo not drawn)	.	-	-	80.7	.	63.9	Diaph ctr 10uM=-;Diaphorase 30uM=-
CCNc1ccccc1CP(=O)(c1ccccc1)c1ccccc1O (stereo not drawn)	.	.	-	81.1	.	86.7	Diaph ctr 10uM=-;Diaphorase 30uM=-
C[n+]1cccc2cccc([O-])c21	.	-	-	82.4	.	-
COc1ccc(NC(=O)CN(c2ccccc2)S(=O)(=O)c2ccccc2)c(OC)c1	.	-	-	-	.	.
Cn1ncc(Br)c1C(=O)N/N=C/c1cccc(OC2CSC2)c1	-	-	-	115.1	-	90.6	Diaph ctr 10uM=91.4;Diaphorase 30uM=81.0
CCc1ccccc1N1CCN(S(=O)(=O)c2cc(OC)ccc2OC)CC1	-	-	-	-	-	.
COc1ccc(Br)cc1C1CC(=O)N2CN(C)CSC2=C1C#N (stereo not drawn)	-	-	-	65.2	-	-
COc1cc(C(=O)Nc2scc(-c3ccc(C)cc3)c2C(=O)O)cc(OC)c1OC	.	.	-	76.4	.	-
Cc1cc(Cl)ccc1N=c1ssnc1Cl	-	-	-	78.9	-	-
SMILES	Diaph inh CS	Tb hexokinase	HKDC1 inh	PfGluPho inh	G6PDH counter	PfGluPho conf	others
O=C(CN1CCN(C(=O)c2ccco2)CC1)Nc1ccc(F)cc1F	.	.	-	-	.	.
COc1cc(CN2CCN(Cc3ccc([N+](=O)[O-])cc3)CC2)c([N+](=O)[O-])cc1OC	-	-	-	-	-	.
[O-][N+]1=c2ccc(Nc3ccccc3)cc2=NC12CCCCC2	72.4	-	-	61.0	-	-
CC1CCCC(C)N1C(=O)CSc1nnc(COc2ccc(F)cc2)o1 (stereo not drawn)	.	.	-	-	.	.
COc1ccc(Nc2cc(C)c3ccc(O)cc3n2)cc1	.	-	-	72.3	.	-
Cc1cc(Cl)ccc1N=C1N=C(N)c2ccccc21	-	-	-	-	-	.
CCOc1ccc(CN(C)C(=O)c2cccc(S(=O)(=O)Nc3ccccc3OC)c2)cc1OC	.	.	.	-	.	.
O=C1C=C(c2ccc3[nH]ccc3c2)CCC1	.	.	-	-	.	.
COc1ccc(N=Cc2c(O)ccc3ccccc23)cc1	-	-	-	-	-	.
COc1ccc2cc(C3=CC(=O)CCC3)ccc2c1	.	.	-	79.1	.	-
CCOC(=O)c1cnc2ccc(OCC)cc2c1NCc1ccccc1	-	-	-	65.8	-	-
COc1ccc(Nc2ccc3c(c2)=NC2(CCCCC2)[N+]=3[O-])cc1	72.8	-	-	78.5	56.1	-
O=C(/C=C1\C(=O)Nc2ccccc21)/C=C1\C(=O)Nc2ccccc21	.	-	-	80.6	.	-
Cc1ccccc1OCC(=O)N/N=C/c1cn(C)c2ccccc12	.	-	-	64.1	.	-
Cc1onc(-c2ccccc2)c1C(=O)N/N=C/c1ccccc1OC(C)C	.	.	-	117.4	.	85.1	Diaph ctr 10uM=75.8;Diaphorase 30uM=50.1
Nc1ccccc1SCC(=O)Nc1cccc2ccccc12	.	.	-	67.2	.	-
CC1=C(C)CS(=O)N(S(=O)(=O)c2ccc(Cl)cc2)C1 (stereo not drawn)	-	-	-	60.3	-	49.5	Diaph ctr 10uM=-;Diaphorase 30uM=-
COc1ccccc1C(=O)NCCC(=O)N1CCCC(C(F)(F)F)C1 (stereo not drawn)	.	.	-	-	.	.
COc1cc(NC(=O)c2sc3ncn(CC(=O)N4CCCCC4C)c(=O)c3c2C)cc(OC)c1OC (stereo not drawn)	.	.	.	-	.	.
COc1cc(NC(=O)CN(C)S(=O)(=O)c2ccc(-c3ccc(=O)[nH]n3)s2)cc(OC)c1	.	.	-	-	.	.
CCOC(=O)c1c(-c2cccc3ccccc23)csc1NC(=O)C1C2CCC(O2)C1C(=O)O (stereo not drawn)	-	-	-	-	-	.
C[C@@H]1CCCCO[C@H](CN(C)C(=O)Nc2ccc3c(c2)OCO3)[C@@H](C)CN([C@H](C)CO)C(=O)c2cc(NS(=O)(=O)c3ccc(F)cc3)ccc2O1	.	.	.	-	.	.
CN1CCN(S(=O)(=O)c2ccc(N3CCN(c4ccc(O)cc4)CC3)c([N+](=O)[O-])c2)CC1	.	.	-	71.7	.	-
O=C(Nc1cccc([N+](=O)[O-])c1)NN1CCCCCC1	.	.	-	-	.	.
C=C(C)COc1ccc(-c2ncnc(C(F)(F)F)c2-c2ccc(OC)cc2)c(O)c1	.	.	-	70.5	.	-
Cn1c(C(=O)Nc2ccc3c(c2)OCO3)cc2sccc21	-	-	-	80.8	-	-
COc1ccc(NC(=O)CSc2nnc3n2CCCCC3)cc1OC	.	.	.	-	.	.
C=CCn1c(=O)[nH]c(=O)c2c(N)c(C(=O)c3ccc(OC)cc3)sc21	.	.	-	-	.	.
COc1cc(OC)c(C2CC(=O)N3CN(C)CSC3=C2C#N)cc1OC (stereo not drawn)	-	-	-	61.0	-	-
COc1ccc(-n2c(C)cc(/C=N/Nc3nnc(C)n3N)c2C)cc1	-	-	-	65.9	-	-

Compound activity deposited in PubChem BioAssay by several laboratories.
